The values that follow come from ChEMBL document CHEMBL4350999, “Enhanced tumor retention of NTSR1-targeted agents by employing a hydrophilic cysteine cathepsin inhibitor” (Eur J Med Chem, 2019).

A short description of series [1]: Drug internalization in human HT-29 cells assessed as efflux percentage measured at 24 hrs using 177Lu labelled compound by gamma counter method relative to control. Particulars: ht-29, 24 h. The format is ADME, cell-based. Summed up: (§1)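 HT-29 cells (~1 × 10^6) loaded 2 h at 37 °C with 177Lu conjugate (100,000 cpm), washed, then given fresh medium. Medium collected and replaced at 1, 2, 4, 8, 24 h and gamma-counted; cells lysed in 10% SDS at 24 h. Efflux expressed as % of total internalized activity (effluxed + cell-retained); n = 3.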

Series [2] in a line: Ratio of drug uptake in SCID mouse xenograted with human HT-29 cells assessed as tumour retention to drug uptake in pancreas of SCID mouse xenografted with human HT-29 cells measured after 4 hrs using 177Lu labelled compound. The format is ADME, tissue-based, Tumor/Pancreas. Summed up: (§2)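 Female SCID mice (5 weeks old) received s.c. flank HT-29 cells (5 × 10^6 in Matrigel). At ~80 mm3, two weeks later, mice were randomized and given 10 μCi (0.37 MBq) of purified 177Lu conjugate i.v. by tail vein. Mice were killed at 4, 24 or 72 h. Tissues were weighed and gamma counted as %ID/g, mean ± SD, n = 5. Tumor-to-tissue ratios were calculated.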
In general terms: A xenograft is tissue or cells of one species grown in another, often human tumour cells in immunodeficient mice.

Series [3] is described as follows: Ratio of drug uptake in SCID mouse xenograted with human HT-29 cells assessed as tumour retention to drug uptake in spleen of SCID mouse xenografted with human HT-29 cells measured after 4 hrs using 177Lu labelled compound. The format is ADME, tissue-based, Tumor/Spleen. The method in brief:
as §2

The nature of series [4]: Ratio of drug uptake in SCID mouse xenograted with human HT-29 cells assessed as tumour retention to drug uptake in muscle of SCID mouse xenografted with human HT-29 cells measured after 4 hrs using 177Lu labelled compound. It counts as ADME, tissue-based, Tumor/Muscle. The method in brief:
as §2

A short description of series [5]: Ratio of drug uptake in SCID mouse xenograted with human HT-29 cells assessed as tumour retention to drug uptake in blood of SCID mouse xenografted with human HT-29 cells measured after 24 hrs using 177Lu labelled compound. It counts as ADME, tissue-based, Tumor/Blood. Summed up: as §2
A short description of series [6]: Ratio of drug uptake in SCID mouse xenograted with human HT-29 cells assessed as tumour retention to drug uptake in liver of SCID mouse xenografted with human HT-29 cells measured after 24 hrs using 177Lu labelled compound. It counts as ADME, tissue-based, Tumor/Liver. The method in brief: as §2
Series [7] in a line: Ratio of drug uptake in SCID mouse xenograted with human HT-29 cells assessed as tumour retention to drug uptake in spleen of SCID mouse xenografted with human HT-29 cells measured after 24 hrs using 177Lu labelled compound. It counts as ADME, tissue-based, Tumor/Spleen. Summed up:
as §2

Series [8] can be described thus: Ratio of drug uptake in SCID mouse xenograted with human HT-29 cells assessed as tumour retention to drug uptake in kidney of SCID mouse xenografted with human HT-29 cells measured after 24 hrs using 177Lu labelled compound. The format is ADME, tissue-based, Tumor/Kidney. The method in brief: as §2
Series [9] in a line: Ratio of drug uptake in SCID mouse xenograted with human HT-29 cells assessed as tumour retention to drug uptake in lung of SCID mouse xenografted with human HT-29 cells measured after 72 hrs using 177Lu labelled compound. It counts as ADME, tissue-based, Tumor/Lung. The method in brief:
as §2

Series [10] in a line: Ratio of drug uptake in SCID mouse xenograted with human HT-29 cells assessed as tumour retention to drug uptake in pancreas of SCID mouse xenografted with human HT-29 cells measured after 72 hrs using 177Lu labelled compound. The format is ADME, tissue-based, Tumor/Pancreas. The method in brief:
as §2

Series [11] in a line: Ratio of drug uptake in SCID mouse xenograted with human HT-29 cells assessed as tumour retention to drug uptake in small intestine of SCID mouse xenografted with human HT-29 cells measured after 72 hrs using 177Lu labelled compound. The format is ADME, tissue-based, Tumor/Small intestine. Summed up: as §2
A short description of series [12]: Stability of 177Lu labelled compound in human serum assessed as parent compound remaining at 37 degC after 1 hr RP-HPLC analysis. Particulars: read-out: Stability. It counts as ADME, cell-free. The method in brief:
(§3)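 Radioconjugate (1.5 mCi, 55.5 MBq) was incubated in 300 μL human serum at 37 °C. At 1, 3 and 24 h, acetonitrile was added and samples were spun at 12,000×g for 5 min. Supernatant was dried under nitrogen, reconstituted in water and analyzed by radio-HPLC.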

Series [13] in a line: Stability of 177Lu labelled compound in human serum assessed as parent compound remaining at 37 degC after 24 hrs by RP-HPLC analysis. It counts as ADME, cell-free. Particulars: read-out: Stability. Summed up:
as §3

Series [14] deals with Cathepsin B (Homo sapiens, UniProt P07858). Kind of series: Inhibition of human liver cathepsin B assessed as second order rate constant using Z-Arg-Arg-AMC as substrate measured every 5 mins for 1 hr by fluorescence assay. Summed up:
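Human liver cathepsin B, 2 nM final, in 0.1 M phosphate pH 5.8 (1 mM EDTA, 2.7 mM DTT, 0.03% Brij35). Enzyme mixed with conjugate (1–500 nM final), then Z-Arg-Arg-AMC added (800 μM final); 37 °C. […] Biological triplicate.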

The target of series [15] is Neurotensin receptor type 1 (Homo sapiens, UniProt P30989). As to the kind of experiment: Displacement of [177Lu] DOTA-beta-ala-[N-alpha-Me8, Dmt11, Tle12] NT6-13 from neurotensin receptor in human HT-29 cells incubated for 45 mins by gamma counter analysis. It counts as cell-based. Summed up:
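HT-29 cells (~1 × 10^6) in McCoy's 5A with HEPES and 2 mg/mL BSA, pH 7.4. Incubated 45 min at 37 °C with 177Lu-N1 (100,000 cpm) plus conjugate at 5 nM–1 μM. Cells washed, bound activity gamma-counted, IC50 obtained by nonlinear regression; biological triplicate.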

A short description of series [16]: Drug uptake in human HT-29 cells measured after 240 mins using 177Lu labelled compound by gamma counter method relative to control. It counts as ADME, cell-based. Conditions: ht-29, 4 h. Summed up:
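HT-29 cells (~1 × 10^6 in 1 mL medium) were incubated with 177Lu-conjugate (100,000 cpm) at 37 °C and sampled at 15–240 min. After medium washes, surface-bound activity was stripped with pH 2.8 glycine-HCl/NaCl buffer, and the internalized fraction was taken from the 1% SDS lysate. Fractions were gamma-counted as % of total added activity; mean ± SD, n = 3.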

Series [17] can be described thus: Drug internalization in human HT-29 cells assessed as efflux fraction measured at 2 hrs using 177Lu labelled compound by gamma counter method. Particulars: ht-29, 2 h. The format is ADME, cell-based. Summed up: as §1
A short description of series [18]: Drug localization in endolysosomal vesicles of human HT-29 cells measured at 2 hrs using Eu labelled compound by lysotracker green staining based confocal microscopic analysis. It counts as ADME, subcellular. Conditions: ht-29, 2 h. The method in brief:
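HT-29 cells (1.25 × 10^5/well) incubated 2 h at 37 °C with natEu conjugate (5 μM), with or without N1 (20 μM). Lysotracker Green (100 nM) added for 1 h; cells washed, formaldehyde-fixed and imaged confocally at 405/488 nm excitation. Mean pixel intensity normalized to cell count.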

The nature of series [19]: Drug retention in kidney of mouse xenografted with human HT-29 cells assessed as tissue-conjugate adduct formation at 29.6 MBq measured after 72 hrs using 177Lu labelled compound by SDS-PAGE analysis. The format is ADME, tissue-based. Particulars: in vivo. Summed up:
(§4)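 HT-29 xenograft mice given 800 μCi (29.6 MBq) 177Lu conjugate i.v. and killed at 72 h. Tumor, liver and kidney homogenized in RIPA with protease inhibitor and supernatants run on SDS-PAGE autoradiography. Other supernatant aliquots filtered through 10 kDa MWCO devices to give the % macromolecule-associated radioactivity; n = 3.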

Series [20] is described as follows: Drug retention in liver of mouse xenografted with human HT-29 cells assessed as tissue-conjugate adduct formation at 29.6 MBq measured after 72 hrs using 177Lu labelled compound by SDS-PAGE analysis. Conditions: in vivo. The format is ADME, tissue-based. Summed up: as §4
Series [21] is described as follows: Drug retention in tumor of mouse xenografted with human HT-29 cells assessed as conjugate adduct formation at 29.6 MBq measured after 72 hrs using 177Lu labelled compound by SDS-PAGE analysis. It counts as ADME, tissue-based, Neoplasm. Conditions: in vivo. Summed up:
as §4

pIC50: −log10 of the molar value. Activity calls are given as the source filed them. No cut-off for these calls is given here.

Neurotensin receptor type 1, sequence (P30989 whole entry): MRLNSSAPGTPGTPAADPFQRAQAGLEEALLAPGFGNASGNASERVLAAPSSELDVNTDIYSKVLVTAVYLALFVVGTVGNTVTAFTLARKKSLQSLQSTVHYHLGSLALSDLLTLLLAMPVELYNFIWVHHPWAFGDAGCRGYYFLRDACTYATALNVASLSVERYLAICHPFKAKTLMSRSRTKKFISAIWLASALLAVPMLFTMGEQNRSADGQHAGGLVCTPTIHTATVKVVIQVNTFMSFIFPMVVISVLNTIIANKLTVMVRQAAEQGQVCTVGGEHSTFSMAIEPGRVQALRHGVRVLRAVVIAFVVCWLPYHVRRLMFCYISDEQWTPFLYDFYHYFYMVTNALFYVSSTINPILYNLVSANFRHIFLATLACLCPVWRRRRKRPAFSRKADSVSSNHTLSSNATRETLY

As for `Cc1cc(C)c(C(=O)OCC(=O)[C@H](CCCCNC(=O)CNC(=O)[C@@H](CO)NC(=O)[C@@H](CO)NC(=O)[C@@H](CO)NC(=O)Cn2cc(C[C@H](NC(=O)CN3CCN(CC(=O)O)CCN(CC(=O)O)CCN(CC(=O)O)CC3)C(=O)N[C@H](CO)C(=O)N[C@H](CO)C(=O)N[C@H](CO)C(=O)N[C@@H](CCCCN)C(=O)N3CCC[C@H]3C(=O)N(C)[C@@H](CCCNC(=N)N)C(=O)N[C@@H](CCCNC(=N)N)C(=O)N3CCC[C@H]3C(=O)N[C@@H](Cc3c(C)cc(O)cc3C)C(=O)N[C@H](C(=O)N[C@@H](CC(C)C)C(=O)O)C(C)(C)C)nn2)NC(=O)[C@H](Cc2ccccc2)NC(=O)OCc2ccccc2)c(C)c1`, the Drug uptake in series [1] came to 39%. Moreover, the Ratio in [2] is on record as 9; in series [3], 0.5; in series [4] it was 15; in [6], 0.5; in [7], 0.7; in series [8], 0.15. Besides, the Ratio in series [9] was determined as 2.6; in series [10], 6.5; in series [11] it was 0.9. The Kp (as a rule, tissue or fluid exposure divided by exposure in the circulation) at 24 h in series [5] came to 69.
For the compound `Cc1cc(O)cc(C)c1C[C@H](NC(=O)[C@@H]1CCCN1C(=O)[C@H](CCCNC(=N)N)NC(=O)[C@H](CCCNC(=N)N)N(C)C(=O)[C@@H]1CCCN1C(=O)[C@H](CCCCN)NC(=O)[C@@H](CO)NC(=O)[C@@H](CO)NC(=O)[C@@H](CO)NC(=O)[C@H](Cc1cn(CCNC(=O)[C@H](CCCNC(=N)N)NC(=O)[C@H](CC(C)C)NC(=O)C2OC2C(=O)O)nn1)NC(=O)CN1CCN(CC(=O)O)CCN(CC(=O)O)CCN(CC(=O)O)CC1)C(=O)N[C@H](C(=O)N[C@@H](CC(C)C)C(=O)O)C(C)(C)C` (some centres not stated), the Drug uptake was 50% in series [1]; 6% in [16]; 27.3% in series [17]; “Active” in series [18]; “Active” in series [19]; “Active” in [20]. Besides, in [21], the Drug uptake entry is “Active”. In [12], the remaining at 1 h is 93.6%. For the same compound, the remaining at 24 h in [13] was 36.9%. In addition, the K in series [14] is 67000 M⁻¹ s⁻¹. Besides, the pIC50 (as a rule, the IC50 on a negative log10 scale, so that one unit is a factor of ten) in series [15] is 7.22. In addition, the Ratio in [2] was determined as 38; in [3], 5; in series [4], 94; in series [6], 8.5; in [7], 4; in series [8], 0.08. Also, the Ratio in series [9] is on record as 10; in series [10], 30; in series [11], 1.7. Besides, the Kp at 24 h in series [5] was determined as 422.
Take `Cc1cc(O)cc(C)c1C[C@H](NC(=O)[C@@H]1CCCN1C(=O)[C@H](CCCNC(=N)N)NC(=O)[C@H](CCCNC(=N)N)N(C)C(=O)[C@@H]1CCCN1C(=O)[C@H](CCCCN)NC(=O)[C@@H](CO)NC(=O)[C@@H](CO)NC(=O)[C@@H](CO)NC(=O)[C@H](Cc1cn(CCNC(=O)[C@H](CCCNC(=N)N)NC(=O)[C@H](CC(C)C)NC(=O)CCC(=O)O)nn1)NC(=O)CN1CCN(CC(=O)O)CCN(CC(=O)O)CCN(CC(=O)O)CC1)C(=O)N[C@H](C(=O)N[C@@H](CC(C)C)C(=O)O)C(C)(C)C`: the remaining at 1 h in [12] stood at 84.7%. For the same compound, in [13], the remaining at 24 h worked out at 49.5%. The inhibition result in series [14] was “inactive”. For the same compound, the pIC50 in series [15] was 7.20. Moreover, the Drug uptake in series [16] was 6%; in series [17] it was 32.3%; in series [18], “Active”; in series [19], “Not Active”; in series [20] it was “Not Active”; in [21] it was “Not Active”.
